Calls of active or inactive are those of the source. No cut-off for these calls is given here.
How the values were obtained:
Nucleic Acid [1] = test: Induction of DNA damage in Escherichia coli pBR322 assessed as supercoiled DNA cleavage at 25 uM after 24 hrs by agarose gel electrophoresis in presence of Cu2+; type: nucleic-acid assay
In short: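 Compound with Cu(II) at 1:1, no added reducing agent. Mixture holds 100 ng form I pBR322 in 10 mM MOPS, pH 7.4, incubated 37 °C for 24 h. Supercoiled-to-nicked (form II) cleavage read on gel against a DNA-only lane.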

Nucleic Acid [2] = test: Induction of DNA damage in Escherichia coli pBR322 assessed as supercoiled DNA cleavage at 25 uM after 24 hrs by agarose gel electrophoresis; type: nucleic-acid assay
In short: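 Compound at 25 µM without Cu(II) and with no added reducing agent, incubated with supercoiled pBR322 plasmid DNA. Damage assessed as cleavage of supercoiled form on gel.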

Nucleic Acid [3] = test: Induction of DNA damage in Escherichia coli pBR322 assessed as supercoiled DNA cleavage at 10 uM after 24 hrs by agarose gel electrophoresis in presence of Cu2+; type: nucleic-acid assay
In short: (§1)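 Concentration course of 1–10 µM compound with an equimolar amount of Cu(II). Mixture holds 100 ng supercoiled pBR322 plasmid (form I) in 10 mM MOPS, pH 7.4, incubated 37 °C for 24 h. Cleavage to nicked form II read on gel against a DNA-only lane.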

Nucleic Acid [4] = test: Induction of DNA damage in Escherichia coli pBR322 assessed as supercoiled DNA cleavage at 1 uM after 24 hrs by agarose gel electrophoresis in presence of Cu2+; type: nucleic-acid assay; in short: as §1
[5] = Hydrogen peroxide release activity in potassium phosphate buffer at pH 7.4 after 60 mins by […] based colorimetric assay in presence of catalase; type: physicochemical; conditions: pH 7.4, 1 h
In short: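 Compound incubated at pH 7.4 for 1 h. Reaction mixture then treated with catalase before the xylenol orange colorimetric read-out for H2O2.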

[6] = Superoxide release activity in potassium phosphate buffer at pH 7.4 and 25 uM after 30 mins by […]
In short: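 Compound incubated in pH 7.4 buffer. Superoxide detected by luminol-based chemiluminescence.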

[7] = Superoxide release activity in potassium phosphate buffer at pH 7.4 and 25 uM after 30 mins by […] in presence of superoxide dismutase
In short: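 Compound incubated in pH 7.4 buffer with superoxide dismutase present. Superoxide read by luminol-based chemiluminescence.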

[8] = Hydrogen peroxide release activity in potassium phosphate buffer at pH 7.4 after 60 mins by […] based colorimetric assay; type: physicochemical; conditions: pH 7.4, 1 h
In short: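 Compound incubated in pH 7.4 buffer for 1 h. H2O2 then estimated with a xylenol orange-based colorimetric method.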

Row | SMILES | Activity [8] | Activity (Nucleic Acid [1]) | Activity (Nucleic Acid [2]) | also measured
1 | O=C1C(c2ccccc2)=C(N2CCCCC2)C(=O)c2ccccc21 |  | Active | inactive | 
2 | O=C1C(c2ccccc2)=C(N2CCCC2)C(=O)c2ccccc21 |  | Active | inactive | Activity (Nucleic Acid [3]): Active; Activity (Nucleic Acid [4]): Active; Activity [5]: Active; Activity [6]: Active; Activity [7]: Active
3 | NC1=C(c2ccccc2)C(=O)c2ccccc2C1=O | < 2 µM |  |  | 
4 | C=CCNC1=C(c2ccccc2)C(=O)c2ccccc2C1=O | < 2 µM |  |  | 
5 | COc1ccccc1C1=C(N2CCCC2)C(=O)c2ccccc2C1=O | Active | Active | inactive | Activity [5]: Active
6 | O=C1C(Nc2ccccc2)=C(c2ccccc2)C(=O)c2ccccc21 | < 2 µM | Active | inactive | 
7 | O=C1C(c2ccc(F)cc2)=C(N2CCCC2)C(=O)c2ccccc21 | Active | Active | inactive | Activity [5]: Active
8 | CN1CCCC1 [N-METHYL PYRROLIDINE (NMP)] | Not Active |  |  | Activity [6]: inactive
9 | CCCCNC1=C(c2ccccc2)C(=O)c2ccccc2C1=O | < 2 µM |  |  | 
10 | COc1ccc(C2=C(N3CCCC3)C(=O)c3ccccc3C2=O)cc1 | Active | Active | inactive | Activity [5]: Active
11 | C1CCNC1 [PYRROLIDINE] | Not Active |  |  | Activity [6]: inactive
12 | CN(C)CCNC1=C(c2ccccc2)C(=O)c2ccccc2C1=O | < 2 µM |  |  | 

The next lines start with results.

Row | Activity [8] | SMILES | Activity (Nucleic Acid [1]) | Activity (Nucleic Acid [2]) | also measured
13 | < 2 µM | O=C1C(Nc2ccc([N+](=O)[O-])cc2)=C(c2ccccc2)C(=O)c2ccccc21 |  |  | 
14 | < 2 µM | O=C1C(NCc2ccccc2)=C(c2ccccc2)C(=O)c2ccccc21 | Active | inactive | 
15 | < 2 µM | COc1ccc(CNC2=C(c3ccccc3)C(=O)c3ccccc3C2=O)cc1 |  |  | 
16 | < 2 µM | CCCNC1=C(c2ccccc2)C(=O)c2ccccc2C1=O | Active | inactive | 
17 | < 2 µM | O=C1C(NCc2ccc(Cl)cc2)=C(c2ccccc2)C(=O)c2ccccc21 |  |  | 
18 | < 2 µM | COc1ccc(NC2=C(c3ccccc3)C(=O)c3ccccc3C2=O)cc1 |  |  | 

Reference: ChEMBL document CHEMBL2029215, “Synthesis, reactive oxygen species generation and copper-mediated nuclease activity profiles of 2-aryl-3-amino-1,4-naphthoquinones” (Bioorg Med Chem Lett, 2012)
